In the library only some 5.9% were active in any assay of this set; here they are far more common.
Rev-RRE block = HIV-1 Rev-RRE binding inhibitors, primary screen, biochemical, FRET, protein-RNA interaction. P05866. Rev peptide-RRE RNA binding. inhibition, % at 8 µM. 0.79% of 97,000 active. AID 704, 2007;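 active means inhibition above the screen-wide mean plus 3 SD, cut at about 35% in these data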;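 further: 0% = median DMSO wells and 100% = median Neomycin B control wells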
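Test system: Cy5-tagged RRE RNA duplex with fluorescein-tagged Rev peptide; Probe or stimulus: labelled Rev peptide; Schedule: 5 min preincubation and 15 min binding, 25 °C; Signal: FRET fluorescence readout; Evaluation: % inhibition from 671/540 nm acceptor-to-donor ratio, scaled between controls; Control set: DMSO and neomycin B.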
DAT uptake mod = changed hDAT dopamine uptake under cocaine IC80, either direction, primary screen, cocaine antagonist project, cell-based, LLC-PK1 hDAT, [14C]-dopamine uptake, MLSMR. Sodium-dependent dopamine transporter (Homo sapiens), Q01959. LLC-PK1 hDAT cells, [14C]-dopamine uptake with cocaine IC80; actives deviate in either direction. B-score at 10 µM. 1.3% of 110,000 active. AID 449768, 2010;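 active means Z score or B-score, a plate-position-corrected score, falls beyond the plate's 99.7% confidence bounds, in either direction; inactive means both scores lie inside the 99.7% bounds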;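 further: scored against the spread of the other compound wells on the same plate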
Phagocyt inh = inhibitors of macrophage phagocytosis, primary screen, imaging, J774A.1 cells, IgG beads. AID 1029, 2008. J774A.1 macrophage IgG-bead phagocytosis. inhibition, % at 5 µM. 0.07% of 110,000 active;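 active means inhibition above the mean of the plate negative controls plus 5 SD, cut at about 13% in these data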;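 further: phagocytic index as fraction of beads internalized from green versus red external bead signal; plate controls were DMSO negative control for no effect and cytochalasin-D positive control for full effect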
Pyk2 oligo antag = antagonists of Pyk2 self-association, primary screen, Q293 cells, FERM NanoBiT luminescence, HTS; Protein-tyrosine kinase 2-beta (Homo sapiens), Q14289; stronger effect = lower value; z-score (the deposit names both 25 µM and 10 µM); 0.83% of 99,000 active; AID 1347419, 2020;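 active means Z-score of -3 or lower, scaled per plate to the spread of control and sample wells; inactive means z-score above -3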;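 further: negative z-score means lost luminescence so less FERM oligomerization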
Measles CPE = compounds protecting cells from measles virus cytopathic effect, primary screen, measles RdRp inhibitor project, single point, MLSMR library, absorbance; Measles virus-infected cells, CPE protection; protection (pct of control), % at 4 µM; 1.5% of 140,000 active; AID 841, 2007; in the data active means protection mostly above about 24%, no sharp cut-off; inactive means mostly below about 26%
Cav3 T inh = Cav3.2 calcium influx blockers – cell-based, Fluo-4 calcium fluorescence, FDSS, MLSMR library, primary screen | B-score at 10 µM | Voltage-dependent T-type calcium channel subunit alpha-1H (Homo sapiens), O95180 | 4% of 100,000 active | Cav3.2-expressing cells; stronger effect = lower value;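 active means single-dose well whose peak fluorescence ratio is a statistical outlier from its plate by either plate-standardised score or position-corrected B-score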
Target sequence (O95180 whole entry, looked up): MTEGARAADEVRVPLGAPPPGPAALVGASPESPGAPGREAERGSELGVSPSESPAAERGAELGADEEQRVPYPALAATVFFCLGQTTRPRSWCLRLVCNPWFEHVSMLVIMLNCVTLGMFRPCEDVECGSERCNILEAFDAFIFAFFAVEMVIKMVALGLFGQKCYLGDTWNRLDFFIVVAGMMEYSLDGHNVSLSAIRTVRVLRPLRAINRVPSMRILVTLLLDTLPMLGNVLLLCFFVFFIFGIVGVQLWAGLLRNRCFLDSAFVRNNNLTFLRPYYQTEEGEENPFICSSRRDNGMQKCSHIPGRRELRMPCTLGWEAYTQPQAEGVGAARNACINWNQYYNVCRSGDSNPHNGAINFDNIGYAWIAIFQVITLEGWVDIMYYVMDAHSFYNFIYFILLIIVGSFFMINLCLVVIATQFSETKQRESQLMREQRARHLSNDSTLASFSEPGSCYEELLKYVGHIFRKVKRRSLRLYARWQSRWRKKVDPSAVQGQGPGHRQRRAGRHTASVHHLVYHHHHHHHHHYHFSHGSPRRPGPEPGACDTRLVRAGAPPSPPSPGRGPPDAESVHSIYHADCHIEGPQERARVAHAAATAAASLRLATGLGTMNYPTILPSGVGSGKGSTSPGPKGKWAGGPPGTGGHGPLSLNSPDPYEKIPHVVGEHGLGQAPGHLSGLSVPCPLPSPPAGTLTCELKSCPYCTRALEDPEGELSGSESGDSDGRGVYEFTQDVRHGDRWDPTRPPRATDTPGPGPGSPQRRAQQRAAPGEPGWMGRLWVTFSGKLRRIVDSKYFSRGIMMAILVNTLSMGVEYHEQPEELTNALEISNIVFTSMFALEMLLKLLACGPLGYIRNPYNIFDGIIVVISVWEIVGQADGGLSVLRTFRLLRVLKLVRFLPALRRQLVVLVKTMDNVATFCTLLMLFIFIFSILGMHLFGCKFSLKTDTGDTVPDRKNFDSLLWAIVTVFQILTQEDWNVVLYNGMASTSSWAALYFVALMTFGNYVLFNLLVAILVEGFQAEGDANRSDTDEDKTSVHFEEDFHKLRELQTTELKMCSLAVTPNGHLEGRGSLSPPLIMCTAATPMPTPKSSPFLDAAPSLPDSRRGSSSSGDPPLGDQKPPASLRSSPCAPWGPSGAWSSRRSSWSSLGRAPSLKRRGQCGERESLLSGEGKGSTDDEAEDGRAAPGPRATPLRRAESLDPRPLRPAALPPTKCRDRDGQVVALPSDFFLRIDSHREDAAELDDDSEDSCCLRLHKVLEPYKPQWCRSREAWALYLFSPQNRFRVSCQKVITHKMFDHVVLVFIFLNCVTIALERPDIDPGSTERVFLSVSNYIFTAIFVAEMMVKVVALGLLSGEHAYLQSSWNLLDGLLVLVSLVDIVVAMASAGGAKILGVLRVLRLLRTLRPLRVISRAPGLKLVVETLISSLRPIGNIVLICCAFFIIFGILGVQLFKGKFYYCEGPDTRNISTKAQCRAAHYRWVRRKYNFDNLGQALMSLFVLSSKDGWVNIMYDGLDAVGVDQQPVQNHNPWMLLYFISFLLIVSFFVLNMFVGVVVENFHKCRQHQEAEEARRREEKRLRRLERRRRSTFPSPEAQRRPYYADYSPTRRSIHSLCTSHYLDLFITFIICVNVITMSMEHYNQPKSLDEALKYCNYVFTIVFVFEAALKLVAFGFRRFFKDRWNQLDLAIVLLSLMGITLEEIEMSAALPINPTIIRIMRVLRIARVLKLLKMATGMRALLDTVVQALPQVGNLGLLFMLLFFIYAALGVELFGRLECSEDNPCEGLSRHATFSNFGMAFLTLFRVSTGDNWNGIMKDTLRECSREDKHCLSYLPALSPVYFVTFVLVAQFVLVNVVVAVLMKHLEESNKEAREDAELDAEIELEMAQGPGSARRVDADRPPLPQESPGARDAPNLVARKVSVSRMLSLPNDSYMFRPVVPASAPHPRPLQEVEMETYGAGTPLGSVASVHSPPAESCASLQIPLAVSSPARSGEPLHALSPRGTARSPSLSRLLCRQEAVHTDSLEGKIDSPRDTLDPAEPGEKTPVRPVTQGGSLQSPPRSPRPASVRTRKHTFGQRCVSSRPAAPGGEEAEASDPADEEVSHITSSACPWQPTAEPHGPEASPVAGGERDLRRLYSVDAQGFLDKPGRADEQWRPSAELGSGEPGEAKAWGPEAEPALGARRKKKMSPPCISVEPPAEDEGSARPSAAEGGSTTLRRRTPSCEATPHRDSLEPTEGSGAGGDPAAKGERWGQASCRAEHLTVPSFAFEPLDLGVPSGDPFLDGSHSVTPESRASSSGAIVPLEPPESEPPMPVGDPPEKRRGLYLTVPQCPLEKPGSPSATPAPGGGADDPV
The depositor's hits bear a star; · = no result shown; [ ] = another dose, or the depositor's remark.

SMILES	Rev-RRE block	DAT uptake mod	Phagocyt inh	Pyk2 oligo antag	Measles CPE	Cav3 T inh
O=C(NCCCn1ccnc1)/C(=C\c1cccnc1)NC(=O)c1cccc(Br)c1	·	·	0	1.1	17	·
Cc1ccc(NC(=O)N(Cc2ccco2)Cc2cc3cc(C)cc(C)c3nc2Cl)cc1	16	·	1	·	4	·
Cc1ccccc1NC(=O)c1sc2nc3c(c(-c4ccco4)c2c1N)CCCC3	15	-0.44	·	0.23	10	-4.2*
COc1ccc(C(=O)N(Cc2nc(-c3ccc(C)cc3)no2)C2CCCCC2)cc1OC	5	0.57	1	-1.1	6	-4*
CCOC(=O)c1c(C)n(C)c2ccc(OCC(O)CN3CCC(C)CC3)cc12 (configuration not stated)	0	0.27	0	·	14	-5.3*
CC1=CC(C)(C)N2C(=O)C3(N=C(N)NC(Nc4ccccc4)=N3)c3cc(C)cc1c32 (configuration not stated)	1	0.25	-1	-0.01	6	-3.7*
CCCn1c(N)c(C(c2ccc(OC)cc2)N2CCN(c3ccccc3)CC2)c(=O)[nH]c1=O (configuration not stated)	3	-0.43	0	0.96	35	0.02
Cc1ccc(Cn2c(Cc3ccccc3)nc3ccccc32)cc1	12	-0.97	2	-1.1	6	-5*
C=CCNC(=O)C1CC2Cn3c(nc4cc5ccccc5cc43)C2N1C (configuration not stated)	·	0.41	·	·	·	0.23
COc1ccccc1N1CCN(C(=O)c2ccc(NC(C)=O)cc2)CC1	2	-3.1*	0	-0.64	7	·
COc1ccc(Cl)cc1C(=O)NNC(=O)c1cccc(S(=O)(=O)N(C)C)c1	·	·	-3	·	73*	·
c1ccc(CCNc2ncnc3scc(C4COc5ccccc5O4)c23)cc1 (configuration not stated)	6	0.36	-1	-2.1	25	-3.6
COC(=O)c1ccc(CN(c2ccc(C)cc2)S(=O)(=O)c2ccc3c(c2)OCCO3)o1	16	0.032	2	-3.3*	4	0.36
O=C(NC1CCCCC1)C1CCN(S(=O)(=O)c2cccs2)CC1	5	0.3	0	-0.2	12	0.5
CCN(CC)S(=O)(=O)c1csc(C(=O)NCc2ccccc2)c1	-6	2.6*	0	-0.17	10	-0.41
O=C(NCc1nc2ncc(Br)cc2[nH]1)c1ccccc1	12	-7.3*	0	0.51	7	-0.027
CCC(C(=O)O/N=C(\N)c1ccc(Cl)cc1)c1ccccc1 (configuration not stated)	14	-0.93	0	-0.86	5	-5.6*
Cc1ccc(N2C(=O)[C@@H]3C(C(=O)C(c4ccccc4)c4ccccc4)=NN[C@@H]3C2=O)cc1	·	·	-5	·	17	·
Cc1ccsc1C(=O)NNC(=O)C1CC=CCC1C(=O)O (configuration not stated)	·	·	-3	·	9	·
COc1ccc(NC(=O)N2CCN(c3cccc(C(F)(F)F)c3)CC2)cc1	10	1.2	0	0.59	10	-0.015
O=C1CN(C(=O)c2ccc(Br)o2)C(c2ccccc2)c2cc(Br)ccc2N1 (configuration not stated)	1	·	0	·	8	·
N#Cc1c(NC(=O)c2ccc(Cn3cc(Br)cn3)o2)sc2c1CCCCC2	9	1.9	·	-0.13	23	-4.1
C=CCOc1ccc(C2C(C(=O)c3cccs3)=C(O)C(=O)N2c2nnc(C)s2)cc1 (configuration not stated)	102*[fluorescence artefact?]	-0.12	·	-0.55	·	-0.2
CCCCn1nnc(NC(=S)NC(=O)c2cccs2)n1	·	·	-9	·	30	·
Cc1nnc(NC(=O)c2sc3nc(-c4cccs4)cc(C(F)(F)F)c3c2N)s1	99*[fluorescence artefact?]	0.91	·	-2.9	7	-2.8
SMILES	Rev-RRE block	DAT uptake mod	Phagocyt inh	Pyk2 oligo antag	Measles CPE	Cav3 T inh
CCCN(CC1CC1)C(=S)Nc1ccc(Oc2ccccc2)cc1	·	·	-5	·	5	·
CCOc1cc(-c2c(C#N)c(N)nc3c2CCCC3C)ccc1O (configuration not stated)	9	2.4	-2	-3.1*	5	-3
Cc1ccccc1OCC(=O)N1N=C(C(F)(F)F)CC1(O)C(C)(C)C (configuration not stated)	4	0.65	·	-0.39	17	-8.2*
CC(=O)Nc1ccc(N(C)S(C)(=O)=O)cc1	7	-0.073	6	1.3	39*	0.8
CCOCCCNc1ncnc2c1[nH]c1ccccc12	9	2.4	0	0.81	7	0.84
O=C(CSc1nc2ccccc2[nH]1)Nc1ccc(F)c(F)c1	-2	-0.33	-2	0.38	7	-4.4*
O=C(Cn1nc(C(F)(F)F)cc1C1CC1)NCc1ccccc1F	·	·	-3	·	7	·
O=C(Cc1ccc(Cl)cc1)Nc1ccccc1Sc1ccccc1	·	·	-1	·	9	·
Cc1cccc(OCc2nc(C#N)c(N3CC(C)CC(C)C3)o2)c1 (configuration not stated)	13	0.72	1	·	7	-7.3*
Cn1cccc1Cc1nnc(SCC(=O)Nc2ccccc2F)n1CCc1ccccc1	6	0.025	0	·	10	-3.7
CCSc1nnc(NC(=O)CSc2nccn2-c2cccc(C)c2C)s1	4	1.6	0	·	7	-7.1*
CC1(C)CC(=O)C2=C(C1)NC(=O)CC2c1cccc(F)c1 (configuration not stated)	-1	-0.82	·	1	43*	0.067
COc1ccc(Cn2c(-c3ccc(C)cc3)c[n+]3ccccc23)cc1	·	·	-2	·	5	·
COC(C[C@@H]1O[C@@H]1[C@H](O)COCc1ccccc1)OC	·	-0.16	·	·	·	0.37
COC(=O)c1ccc(NC(=O)CC2C(=O)N(c3ccc(C)cc3)C(=O)N2CC(C)C)cc1 (configuration not stated)	19	0.01	·	-2.3	23	-2.2
O=C(CSc1nnc(-c2ccco2)n1Cc1ccccc1)OC1CCCCC1	7	0.0033	-1	-1.3	2	-6.2*
O=C(COC(=O)[C@H](Cc1ccccc1)NC(=O)c1cccs1)NC1CCCCC1	·	·	-6	·	14	·
CC(Oc1ccccc1Cl)C(=O)N(Cc1ccco1)C1CCS(=O)(=O)C1 (configuration not stated)	·	-1.3	-1	-0.05	2	0.5
COCc1cc(=O)[nH]c2cc(NC(=O)C(C)(C)CCl)c(C)cc12	5	-7.8*	0	-0.46	11	-0.03
CCO[C@H]1OC(C(=O)N2CCN(Cc3ccc4c(c3)OCO4)CC2)=C[C@@H](c2ccc(Br)cc2)[C@@H]1CCCO	·	-0.013	·	·	·	-0.73
CC(C)c1nc(N2CCOCC2)c(C#N)c2c1CCCC2	16	-0.76	2	-0.43	16	-5*

Bioassay records from PubChem.
